Measurements pooled from the literature.
Lines come from different studies, so protocols differ.
Target: MAP kinase-activated protein kinase 5 (MAPKAPK5, Homo sapiens, UniProt Q8IW41)
One construct used (Q8IW41 1-473): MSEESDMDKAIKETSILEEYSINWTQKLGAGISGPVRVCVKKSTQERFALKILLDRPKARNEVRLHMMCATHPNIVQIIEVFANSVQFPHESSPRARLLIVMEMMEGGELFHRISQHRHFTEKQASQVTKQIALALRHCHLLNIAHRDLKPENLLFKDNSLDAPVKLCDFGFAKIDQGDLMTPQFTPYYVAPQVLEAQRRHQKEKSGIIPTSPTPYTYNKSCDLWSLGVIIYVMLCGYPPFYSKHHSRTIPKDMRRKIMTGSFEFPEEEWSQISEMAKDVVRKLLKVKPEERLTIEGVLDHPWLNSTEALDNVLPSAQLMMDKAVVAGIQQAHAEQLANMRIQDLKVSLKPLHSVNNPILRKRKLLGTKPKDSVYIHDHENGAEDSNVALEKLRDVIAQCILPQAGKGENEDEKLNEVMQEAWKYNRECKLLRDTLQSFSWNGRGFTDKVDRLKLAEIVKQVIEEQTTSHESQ

SMILES	assay	setting	remaining binding [%]
O=S(=O)(NC1CCC(c2cc(F)ccc2F)(S(=O)(=O)c2ccc(Cl)cc2)CC1)C(F)(F)F (stereo not shown)	cell-free assay, competition with immobilised ligand	1 µM	93
CCN1CCN(Cc2ccc(C(=O)Nc3ccc(C)c(Oc4ccc5c(c4)CC(=O)N5)c3)cc2C(F)(F)F)CC1	binding, competition with immobilised ligand	1 µM	100
CN(C)c1nccc(-c2cnc3ncccn23)n1	binding	1 µM	93
O=C(NCCCN1CCOCC1)c1ccc(Nc2ncc(Cl)c(-c3ccc(Cl)s3)n2)cc1	binding, competition with immobilised ligand	1 µM	100
CN(C(=O)c1ccccc1)c1cc(N(C)c2ccc3c(c2)CCc2ccc(C(=O)NCCN4CCOCC4)cc2C3=O)ccc1F	cell-free assay, competition with immobilised ligand	1 µM	100
CN(CCCC(F)(F)F)c1nccc(-c2cnn3ncccc23)n1	binding	1 µM	100
O=C(NCC1CCOCC1)c1n[nH]cc1NC(=O)c1c(F)cccc1F	binding, competition with immobilised ligand	1 µM	72
COc1cnc(Nc2cccc(S(N)(=O)=O)c2)nc1N1CCN(c2ccccc2)CC1	binding, competition with immobilised ligand	1 µM	96
CN(C)c1ncc(F)c(-c2cnn3ncccc23)n1	binding	1 µM	74
Cn1cc(Cl)c2c(Oc3c(F)cc(Nc4cc(Cl)nc(N)n4)cc3F)ccnc21	cell-free assay, competition with immobilised ligand	0.1 µM	100
C[C@@H]1CCN(c2nccc(-c3cnn4ncccc34)n2)C1	binding	1 µM	69
COc1cnc(Nc2cccc(S(N)(=O)=O)c2)nc1N1CCN(c2ccccc2)C(=O)C1	binding, competition with immobilised ligand	1 µM	100
C=CC(=O)N1CCC(C(=O)NCC(=O)N2CCN(c3nc(-c4cnc(N)nc4C(F)F)nc(N4CCOCC4)n3)CC2)CC1	binding, competition with immobilised ligand	1 µM	92
C[C@H](c1cccc(C#N)c1)n1cc(Cl)cc(C(N)=O)c1=N	cell-free assay, competition with immobilised ligand	1 µM	84
O=C(c1ccc(Nc2nccc(-c3cc4ccccc4s3)n2)cc1)N1CCC(N2CCCC2)CC1	binding, competition with immobilised ligand	1 µM	96
O=C(Nc1ccc(Oc2ccc(F)cc2)cc1)N1CCc2ncccc2[C@H]1c1ccc(F)cc1	cell-free assay, competition with immobilised ligand	1 µM	75
Nc1ncc2c(n1)-c1c([nH]c3ccc(C#CC4CC4)cc13)CCCC2	binding, competition with immobilised ligand	1 µM	97
CN(C)CC#Cc1ccc(OCCCc2sc(N3CCc4cccc(C(=O)Nc5nc6ccccc6s5)c4C3)nc2C(=O)O)c(F)c1	cell-free assay, competition with immobilised ligand	1 µM	99
c1cnn2ncc(-c3ccnc(N4CCC45COC5)n3)c2c1	binding	1 µM	74
